Screens from PubChem BioAssay.
Diaphorase act: compounds boosting diaphorase resazurin reduction – biochemical, uHTS, resorufin fluorescence, counter-screen for diaphorase-coupled primary assays, primary screen | Diaphorase/resazurin coupled assay, 16 min; stronger effect = higher value; 1 = vehicle wells, 0 = NADH-free wells | activation factor at 20 µM | 0.005% of 190,000 active | AID 1229, 2008;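 active = diaphorase activity raised at least twofold by the compound at 20 µM; inactive = activation factor below 2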
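Material: purified diaphorase enzyme from Clostridium kluyveri; Also added: 0.114 mM NADH and 0.1 mM resazurin, final amounts; Doses: single compound dose of 20 µM, 1% DMSO final; Times: 16 min enzyme reaction, ambient temperature; Detection: resorufin fluorescence, excitation 544 nm, emission 590 nm; Measure: increased resorufin signal from activators or reducing compounds.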
G6PDH CS: L. mesenteroides G6PDH inhibitors, counter-screen for G6PDH-coupled screening assays, biochemical, Leuconostoc mesenteroides enzyme; 0.12% of 200,000 active; AID 1020, 2008; inhibition, % at 5 µM; Purified L. mesenteroides G6PDH, diaphorase/resazurin coupled fluorescence, 45 min; in the data active = inhibition above about 50%
Arbovirus anti: antivirals against arbovirus infection, primary screen, cell-based, full library, 10K replicate subset. arbovirus infection cell-based antiviral screen. inhibition, % at 10 µM. 0.37% of 200,000 active; in the data active = inhibition above about 30%
HKDC1 inh: HKDC1 hexokinase inhibitors, primary screen, biochemical, fluorescence, uHTS | recombinant HKDC1, G6PDH/diaphorase resazurin coupled fluorescence | inhibition, % at 20 µM | 0.16% of 340,000 active;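 active = inhibition above about 35% when tested at 20 µM, limit read from the data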
Target sequence (Q2TB90 whole entry, looked up): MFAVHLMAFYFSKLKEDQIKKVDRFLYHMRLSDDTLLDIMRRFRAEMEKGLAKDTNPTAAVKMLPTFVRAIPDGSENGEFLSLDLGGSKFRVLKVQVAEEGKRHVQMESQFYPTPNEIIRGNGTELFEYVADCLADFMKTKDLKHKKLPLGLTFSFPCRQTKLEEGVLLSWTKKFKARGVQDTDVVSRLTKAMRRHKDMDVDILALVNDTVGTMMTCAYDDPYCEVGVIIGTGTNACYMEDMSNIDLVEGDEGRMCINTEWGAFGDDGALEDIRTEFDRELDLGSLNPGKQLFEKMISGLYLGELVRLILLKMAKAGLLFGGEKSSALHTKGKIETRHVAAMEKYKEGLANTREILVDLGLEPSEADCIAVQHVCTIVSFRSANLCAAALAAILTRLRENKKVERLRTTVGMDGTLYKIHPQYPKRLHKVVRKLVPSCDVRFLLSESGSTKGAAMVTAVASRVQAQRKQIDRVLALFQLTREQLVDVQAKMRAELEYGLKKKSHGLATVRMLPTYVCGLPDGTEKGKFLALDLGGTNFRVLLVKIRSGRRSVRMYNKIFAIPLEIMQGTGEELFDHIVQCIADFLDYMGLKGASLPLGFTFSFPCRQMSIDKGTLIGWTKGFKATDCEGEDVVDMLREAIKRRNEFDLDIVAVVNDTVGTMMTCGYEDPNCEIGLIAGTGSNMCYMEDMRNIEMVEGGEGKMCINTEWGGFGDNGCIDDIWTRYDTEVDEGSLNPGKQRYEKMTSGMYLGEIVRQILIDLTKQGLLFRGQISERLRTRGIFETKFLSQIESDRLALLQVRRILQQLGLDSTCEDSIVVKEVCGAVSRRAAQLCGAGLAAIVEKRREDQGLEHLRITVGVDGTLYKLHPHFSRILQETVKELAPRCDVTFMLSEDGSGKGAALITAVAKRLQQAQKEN
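Test system: Recombinant HKDC1 (HK5) hexokinase enzyme, produced in-house | Input: HKDC1 at 5 µg/mL | Buffer or medium: Tris pH 8.0 buffer with MgCl2, Tween-20, BSA, BME | Schedule: 90 min reaction incubation at room temperature, dark | Technique: Resazurin-to-resorufin fluorescence via G6PDH and diaphorase coupling, 525/613 nm | Controls: DMSO wells with and without enzyme mix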
Diaph inh CS: diaphorase inhibitors and chemical oxidizers, primary screen, counter-screen for diaphorase-coupled primary assays, biochemical, uHTS, resorufin fluorescence. diaphorase resazurin-to-resorufin fluorescence, NADH, 16 min; bacterial (C. kluyveri) enzyme, not human. inhibition, % at 20 µM. 0.69% of 190,000 active. AID 1217, 2008;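 active = primary screen inhibition at 20 µM above a set limit, cut at about 50% in these data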
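Assay system: diaphorase enzyme from Clostridium kluyveri; Input: enzyme working solution with 0.14 U/mL diaphorase; Timing: 16 min at room temperature; Technique: resorufin fluorescence, excitation 544 nm, emission 590 nm; Benchmarks: positive control minus NADH, DMSO neutral control.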
Each line names hits and unclear results; the compound was inactive in the other large screens. A selection: hits, their analogues and other compounds. The true share with any hit is near 0.74%.

COC(=O)c1[nH]c(C)c(/C(O)=C2\C(=O)C(=O)N(CCN3CCOCC3)C2c2ccc(C)o2)c1C (stereo not drawn)	none (no result: Diaphorase act, G6PDH CS, Arbovirus anti, Diaph inh CS)
Cc1ccc(C2C=C(c3ccccc3)Nc3ncnn32)cc1 (stereo not drawn)	none (no result: Diaphorase act, G6PDH CS, Arbovirus anti, Diaph inh CS)
Cc1c(O)c2c3c(cccc3c1O)C(=O)N(c1ccccc1)C2=O	Arbovirus anti 35
Cc1ccc(C(=O)N2CCCCC2)cc1NC1=C(Cl)C(=O)N(Cc2ccccc2)C1=O	none (no result: Diaphorase act, G6PDH CS, Arbovirus anti, Diaph inh CS)
Oc1c(CN2CCc3ccccc3C2)cc(Cl)c2cccnc12	Diaph inh CS 68
COc1ccc2cc3c(N)c(C(=O)NCc4ccco4)sc3nc2c1	none
CC(=O)c1ccc2c(c1)c(C#N)c1ccccc1[n+]2[O-]	none (no result: Diaphorase act, G6PDH CS, Arbovirus anti, Diaph inh CS)
O=C(Nc1nc2ccccc2s1)c1ccc(OCC2CCCO2)cc1 (stereo not drawn)	Arbovirus anti 30.8
O=C(O)CC/C(=N/Nc1ncc(C(F)(F)F)cc1Cl)C(=O)O	Diaph inh CS 53.0
O=C(CCCCCNc1nc(=S)[nH]c2ccccc12)N1CCN(c2ccccn2)CC1	Diaph inh CS 52 (no result: HKDC1 inh)
CNc1oc(Cc2ccccc2)nc1S(=O)(=O)c1ccc(Cl)cc1	Diaph inh CS 54
CCC(c1ccc(O)c(O)c1)C(CC)c1ccc(O)c(O)c1 (stereo not drawn)	none (no result: Diaphorase act, G6PDH CS, Arbovirus anti, Diaph inh CS)
CCOC(=O)c1ccc(NC(=O)CC2S/C(=N/N=C/c3c[nH]c4ccccc34)NC2=O)cc1 (stereo not drawn)	Arbovirus anti 31.1
CC(C)(C)C1=CC(=O)C(=O)C(C(C)(C)C)=C1	Diaph inh CS 72.7
CN1CCN(c2nc3ccccc3nc2C(C#N)S(=O)(=O)c2ccccc2)CC1 (stereo not drawn)	none (no result: Diaphorase act, G6PDH CS, Arbovirus anti, Diaph inh CS)
CCC(NC(C)C)C(O)c1ccc(O)c(O)c1 (stereo not drawn)	G6PDH CS 63, Diaph inh CS 59
COc1ccccc1NC(=S)Nc1cccc2cnccc12	Diaph inh CS 64.9
O=C(OCCSCCOC(=O)C1CC=CCC1)C1CC=CCC1 (stereo not drawn)	none (no result: Diaphorase act, G6PDH CS, Arbovirus anti, Diaph inh CS)
CCCCC(=O)NNC(=S)NC(=O)c1ccc(C)cc1	none
O=C(CCSc1nc(-c2ccco2)cc(C(F)(F)F)n1)Nc1ccc2c(c1)OCO2	none
Cc1sc2nc(CN3CCOCC3)[nH]c(=S)c2c1C	Diaph inh CS 73
N#CC1=C(SCC(=O)Nc2ccccc2)NC(=O)CC1c1ccc(O)cc1 (stereo not drawn)	Arbovirus anti 42
Cc1ccc(S(=O)(=O)N2CCOCC2)cc1NC(=O)CSc1ncccn1	none (no result: Diaphorase act, G6PDH CS, Arbovirus anti, Diaph inh CS)
COc1cccc(OC)c1OCCCN1CCOCC1	Diaph inh CS 53.0
CCc1cc2c(=O)n(CCC(C)C)c(=S)[nH]c2s1	Diaph inh CS 55.6
Nc1ccc2c3c(cccc13)CC2	Diaph inh CS 56
Cc1ccc(S(=O)(=O)CCSc2cccc(C(=O)Nc3ccccc3C(=O)O)c2)cc1	Arbovirus anti 44
CC1CC(C)(C)CC2(C1)NC(=O)N(CC(=O)NCCc1c[nH]c3ccccc13)C2=O (stereo not drawn)	Arbovirus anti 32
CC(C)Cn1c2ccccc2c2cc(C(=O)O)ccc21	none
CC(Oc1ccccc1F)C(=O)NNC(=O)Cc1ccc(S(=O)(=O)N2CCOCC2)s1 (stereo not drawn)	none (no result: Diaphorase act, G6PDH CS, Arbovirus anti, Diaph inh CS)
O=C1C=C(N2CCN(c3ccccn3)CC2)C(=O)c2c(O)ccc(O)c21	none (no result: Diaphorase act, G6PDH CS, Arbovirus anti, Diaph inh CS)
CCCn1c(=S)[nH]c2ccccc2c1=O	none
NC(=O)C1CCCN(C(=O)c2ccc(-c3cccc(Cl)c3Cl)o2)C1 (stereo not drawn)	none (no result: Diaphorase act, G6PDH CS, Arbovirus anti, Diaph inh CS)
CCn1nnnc1SCC(=O)N1N=C(c2cccs2)CC1c1cccs1 (stereo not drawn)	none (no result: Diaphorase act, G6PDH CS, Arbovirus anti, Diaph inh CS)
CC(=O)O[C@H]1C2OC(=O)C(C)=C2[C@@H]2OC(=O)[C@]3(CCC4OC41C)OC23 (stereo partly drawn)	none
C/C(=N\N=C1\NC(=O)CS1)c1cccs1	none
c1ccc(CN2CCC3CC2c2cc(N4CCOCC4)ccc23)cc1 (stereo not drawn)	none (no result: Diaphorase act, G6PDH CS, Arbovirus anti, Diaph inh CS)
Cc1cnc(NC(=O)c2ccc(OCC3CCCO3)cc2)s1 (stereo not drawn)	none
COc1cccc(C2C=C(c3cccs3)Nc3ncnn32)c1OC (stereo not drawn)	none
O=C(N/N=C\c1ccc(-c2ccccc2[N+](=O)[O-])o1)C1COc2cc3ccccc3cc2O1 (stereo not drawn)	Diaph inh CS 64
CC(CCc1ccccc1)NC(=O)c1cc2sccc2n1C (stereo not drawn)	Arbovirus anti 42
Oc1c(Cl)cc(CN2CCOCC2)c2cccnc12	none (no result: Diaphorase act, G6PDH CS, Arbovirus anti, Diaph inh CS)
COc1ccc(/C=N/NC(=O)c2ccc(C)cc2)cc1CN1CCN(c2ccc(F)cc2)CC1	none
c1cc2c3c(cccc3c1)C(N1CCCCCC1)=N2	none
COc1cc(NC(=O)CCCC(=O)OCC(F)(F)C(F)F)nc(OC)n1	Arbovirus anti 106
Cc1ccc2nc(NC(=O)C3CCCN(S(=O)(=O)c4cnc[nH]4)C3)sc2c1 (stereo not drawn)	Arbovirus anti 58.8
CCCCCCc1cc2cc(C(=O)Nc3ccc(OC)cc3)c(=O)oc2cc1O	Arbovirus anti 46.8
N#CC1=C(SCC(=O)Nc2ccccc2)NC(=O)CC1c1ccco1 (stereo not drawn)	none (no result: Diaphorase act, G6PDH CS, Diaph inh CS)
CCOC(=O)C(C(=O)Cc1ccccc1)c1ccccc1 (stereo not drawn)	none (no result: Diaphorase act, G6PDH CS, Arbovirus anti, Diaph inh CS)
CC(/C=C/c1ccco1)=N\NC(=O)CNc1ccc2ccccc2c1	Diaph inh CS 56
CSc1ccccc1Nc1ncnc(N)n1	none (no result: Diaphorase act, G6PDH CS, Arbovirus anti, Diaph inh CS)
COc1ccc(NC(=O)CN2CCN(CC(=O)Nc3ccccc3OC)CC2)c(OC)c1	none (no result: Diaphorase act, G6PDH CS, Arbovirus anti, Diaph inh CS)
COC(=O)c1c(NC(=O)CSc2nc3ccccc3c(=O)n2Cc2ccco2)sc(C)c1C	none
O=C(N/N=C/c1cc2c3c(c1O)CCCN3CCC2)c1ccccc1O	Diaph inh CS 63
O=C(NCC1COc2ccccc2O1)c1cc(S(=O)(=O)N2CCOCC2)c(Cl)cc1Cl (stereo not drawn)	none (no result: Diaphorase act, G6PDH CS, Arbovirus anti, Diaph inh CS)
CCOC(=O)c1c(C)sc2c1N(C(=O)CN1CCOCC1)c1cc(Cl)ccc1S2	Diaph inh CS 57.2
O=C(N/N=C/c1ccccn1)c1cc(-c2cccc3ccccc23)n[nH]1	none
O=C(CCc1ccc(S(=O)(=O)N2CCOCC2)cc1)N/N=C/c1ccc(O)c(O)c1O	Diaph inh CS 70.9
CC(C)(C)C1=CC(=Nc2ccccc2N)C=C(C(C)(C)C)C1=O	none
COc1ccc(CN(C(=O)CSc2nnc(-c3ccc(F)cc3)o2)c2ccc(F)cc2)cc1	Arbovirus anti 31
C/C(=N\NC(=O)c1ccccc1C)c1ccc(NC(=O)c2cccs2)cc1	Arbovirus anti 82
